This passage reports yeast fitness results from the RNAGym collection of RNA variant scans (doi:10.1126/science.aae0568).

The labels stand for the following.
B1: tRNA (parent)
chain: GUUCCGUUGGCGUAAUGGUAACGCGUCUCCCUCCUAAGGAGAAGACUGCGGGUUCGAGUCCCGUACGGAACG

This sample holds only a part of the variants without activity.

The variants in the data set derive from B1. The data set is described as follows: yeast fitness relative to wild type (ratio to wild type); higher = fitter; tRNA-Arg(CCU), competitive growth, 37 C, YPD. In outline:
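Amplicons of the tRNA-Arg(CCU) gene were sequenced, 100-nucleotide paired-end, from the start population and from each end population of a pooled yeast competition. The competition, in six parallel replicates, lasted 24 hours in YPD at 37°C. Fitness relative to wild type was calculated from changes in genotype frequencies. Genotypes had to have ≥ 100 starting reads, and estimates < 0.5 were set to 0.5.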
Take GUUCCGUUGGCGUAAUGGUAACGCGUCUUCCUCCUAAGGAGAAGACUGCGGGUUCGAGUCCGGUACGAAACG [C29U C62G G68A]: the yeast fitness is at most 0.5.

Consider GUUCCGUUGGCGUAAUGGUAACGCGUCUUCCUCGUAAGGAGAUGACUGCGGGUUCGAGUCCUGUUCGGCACG [C29U C34G A43U C62U A65U A69C], for which the yeast fitness was at most 0.5.

On to GUUCCGUUGGCGUAAUGGUAACGCGUCUUCCUCCUAAGGAGAAGACUGCGGGUUCGAGUCCCGUAAGGAACG [C29U C66A], for which the yeast fitness was determined as 0.591.

Turning to GUUCCGUUGGCGUAAUGGUAACGCGUCUUCCUCCUAAGGAGAAGACUGCGGGUUCGAGUCCCGUAUGGAACG [C29U C66U], the yeast fitness was 0.796.

Take GUUCCGUUGGCGUAAUGGUAACGCGUCUUCCUCCUAAGGAGAAGACUGCGGGUUUGAGUCCCGUACGGAACG [C29U C55U]: the yeast fitness was 0.636.

Consider GUUCCGUUGGCGUAAUGGUAACGCGUCUUCCUUCUAAGCAGAAGACUGCGGGUUCGUGUCCCGUACGGAACG [C29U C33U G39C A57U], for which the yeast fitness was at most 0.5.

For the variant GUUCCGUUGGCGUAAUGGUAACGCGUCUUCCUCCUAAGGAGAAGAGUGCGAGUUCGAGUCCCGUACGGAACG [C29U C46G G51A], the yeast fitness was 0.543.

Consider GUUCCGUUGGCGUAAUGGUAACGCGUCUUCCUCCUAACGAGAAGUCUGCGGGUUCGAGCCCCGUACGGAACG [C29U G38C A45U U59C], for which the yeast fitness was found to be 0.592.

As for GUUCCGUUGGCGUAAUGGUAACGCGUCUUCCUCCUAAGGAGAAGACUGGGGGUUCGAGUACCGUACGGAACG [C29U C49G C60A], the yeast fitness is at most 0.5.

Turning to GUUCCGUUGGCGUAAUGGUAACGCGUCUUCCUCUUAAGGAAAAGACUGCGGGUUCGAGUCCCGUACAGAUCG [C29U C34U G41A G67A A70U], the yeast fitness is at most 0.5.

Consider GUUCCGUUGGCGUAAUGGUAACGCGUCUUCCUCCUAAGGAGAAGACUGAGGGUUCGAGUCCCGUACCGAACG [C29U C49A G67C], for which the yeast fitness is at most 0.5.

Take GUUCCGUUGGCGUAAUGGUAACGCGUCUUCCUCCUAACGAGAAGACUGCGGGUUUGAGUCCCGUACCGAACG [C29U G38C C55U G67C]: the yeast fitness is at most 0.5.

As to GUUCCGUUGGCGUAAUGGUAACGCGUCUUCCUCCUAACGAGAUGACUGCGGGUUUGAGUCCCGUACGGAACG [C29U G38C A43U C55U], the yeast fitness was determined as 0.516.

As to GUUCCGUUGGCGUAAUGGUAACGCGUCUUCCUCCUAAGGAGAAGACUGCGGGUUCGAGUCCUGUACGGACCG [C29U C62U A70C], the yeast fitness is 0.604.

For the variant GUUCCGUUGGCGUAAUGGUAACGCGUCUUCCUGCUAAGGAGAAGACUGCGGAUUCGACUCCCGUACGGAGCG [C29U C33G G52A G58C A70G], the yeast fitness is at most 0.5.

Consider GUUCCGUUGGCGUAAUGGUAACGCGUCUUCCUCCUAAGGAGAAGACUGCGGGUUCGAGUCCAGUAUGGAACG [C29U C62A C66U], for which the yeast fitness was at most 0.5.

For GUUCCGUUGGCGUAAUGGUAACGCGUCUUCCUCCUAAGGAGAAGACUGCGGGUUUGAGUCCCGUGCGGAACG [C29U C55U A65G], the yeast fitness is at most 0.5.

Consider GUUCCGUUGGCGUAAUGGUAACGCGUCUUCCUCCUAAGGAGAAGAGUGCGGGUUCAAGUACGGUAAGGAACG [C29U C46G G56A C60A C62G C66A], for which the yeast fitness came to 0.543.

On to GUUCCGUUGGCGUAAUGGUAACGCGUCUUCCUCCUAACGAGAAGGCUGCGCGUUCGAGUCCCGUACGGAACG [C29U G38C A45G G51C], for which the yeast fitness is at most 0.5.

As for GUUCCGUUGGCGUAAUGGUAACGCGUCUUCCUCCUAAGGAGAAGACUGUGGGUUCGAGUCCCGUACGGAACG [C29U C49U], the yeast fitness was 0.836.

Regarding GUUCCGUUGGCGUAAUGGUAACGCGUCUUCCUCCUAACGAGAAGACUGCGGGUUCGAGUCCCGUACGGAACG [C29U G38C], the yeast fitness came to 0.545.

In the case of GUUCCGUUGGCGUAAUGGUAACGCGUCUUCCUCCUAAAGAGAAGACUGCGGGUUCGAGUCCCGUACGGAACG [C29U G38A], the yeast fitness amounted to 0.733.

Regarding GUUCCGUUGGCGUAAUGGUAACGCGUCUUCCUCCUAAGGAGAAGACUGCGGGUUCGAGUCUCCUACGGAACG [C29U C61U G63C], the yeast fitness is at most 0.5.

For GUUCCGUUGGCGUAAUGGUAACGCGUCUUCCUGCUAAGGAGAAGACUGCGGAUUCGACUCCCGUACGGAACG [C29U C33G G52A G58C], the yeast fitness was 0.596.

As for GUUCCGUUGGCGUAAUGGUAACGCGUCUUCCUCUUAAGGAGAAGACUCCGGAUUCGAGUCCCGUACGGAACG [C29U C34U G48C G52A], the yeast fitness is at most 0.5.

For GUUCCGUUGGCGUAAUGGUAACGCGUCUUCCUUCCAAGGAGAAGACUGCGGGUACGAGUCCCGUACGGAACG [C29U C33U U35C U54A], the yeast fitness is at most 0.5.

In the case of GUUCCGUUGGCGUAAUGGUAACGCGUCUUCCUCCUAAGGAGAAGAAUGCGGGUUCGAGUCCCGUACGGAACG [C29U C46A], the yeast fitness was 0.932.

In the case of GUUCCGUUGGCGUAAUGGUAACGCGUCUUCCUCCUAAGGAGAAGAUUGCGGGUUCGAGUCCCGUACGGAACG [C29U C46U], the yeast fitness worked out at 0.929.

For GUUCCGUUGGCGUAAUGGUAACGCGUCUUCCUCCUAAGGAGAAGACUGCGGGUUCGAGUCUCGUACGGAACG [C29U C61U], the yeast fitness turned out to be 0.706.

Regarding GUUCCGUUGGCGUAAUGGUAACGCGUCUUCCUCCUAACGAGAAGAAUGCGGGUUCGAGUCCCGUACGGAACG [C29U G38C C46A], the yeast fitness was at most 0.5.

Take GUUCCGUUGGCGUAAUGGUAACGCGUCUUCCUCAUAAGGAGAAGACUGCGAGUUCGAGUCCCGUACGGAACG [C29U C34A G51A]: the yeast fitness turned out to be 0.664.

As for GUUCCGUUGGCGUAAUGGUAACGCGUCUUCCUUCUAAGGGGAAGACAGCGGGUUCGAGUCCCGUACGGAACG [C29U C33U A40G U47A], the yeast fitness is at most 0.5.

On to GUUCCGUUGGCGUAAUGGUAACGCGUCUUCCUUCUAAGGAGCAGACUGCGGGUUCGAGUCCCGUACGGAACG [C29U C33U A42C], for which the yeast fitness came out at 0.774.

In the case of GUUCCGUUGGCGUAAUGGUAACGCGUCUUCCUCCUAAAGAGAAGACUCCGGGUUCGAGUCCGGUACGGAACG [C29U G38A G48C C62G], the yeast fitness was 0.525.

Take GUUCCGUUGGCGUAAUGGUAACGCGUCUUCCUCCUAAGGAGAAGACUGCGGGUUGGAGUCCCGUACGCAACG [C29U C55G G68C]: the yeast fitness is at most 0.5.

GUUCCGUUGGCGUAAUGGUAACGCGUCUUCCUCAUAAGGAGAAGACUGCGGGUUCGAGUCCCGUACGGAACG [C29U C34A]: the yeast fitness amounted to 0.761.

For the variant GUUCCGUUGGCGUAAUGGUAACGCGUCUUCCUCCUAAGGAGAAGACUGAGGGUUCGAGUCCCGCACGGAACG [C29U C49A U64C], the yeast fitness is 0.597.

Regarding GUUCCGUUGGCGUAAUGGUAACGCGUCUUCCUCGUAAGGAGAAGACUGCGGGUUCGAGUCCCGUGCGGAACG [C29U C34G A65G], the yeast fitness was found to be 0.668.
